{"data": "Assay results of several laboratories", "cell line": "HT-29", "read-out": "cell growth or viability"}
{"Compound": "COc1ccc(C(=O)/C=C/c2cc3c(cc2Br)OCO3)cc1S(N)(=O)=O", "method": "SRB", "tested at": "10 µM", "inhibition [%]": 100}
{"Compound": "COc1cc2ncnc(NN=C3C(=O)Nc4ccc(C)cc43)c2cc1OC", "tested at": "30 µM", "inhibition [%]": 49.3}
{"Compound": "CN1C(=O)/C(=N\\NC(=O)c2cc3ccccc3[nH]2)c2cc(Br)ccc21", "tested at": "30 µM", "inhibition [%]": 95.2}
{"Compound": "COc1ccc(C2=Nn3c(NN=C4C(=O)Nc5ccc(Cl)cc54)nnc3SC2)cc1", "method": "SRB", "tested at": "10 µM", "inhibition [%]": 27}
{"Compound": "COc1ccc(C(=O)/C=C/c2ccc(Cl)c(Cl)c2)cc1S(N)(=O)=O", "method": "SRB", "tested at": "10 µM", "inhibition [%]": 150}
{"Compound": "CCN(CC)CCNC(=O)c1c(C)[nH]c(/C=C2\\C(=O)Nc3ccc(F)cc32)c1C", "tested at": "30 µM", "inhibition [%]": 59.5}
{"Compound": "COc1cc2ncnc(NN=C3C(=O)Nc4ccccc43)c2cc1OC", "tested at": "30 µM", "inhibition [%]": 38.7}
{"Compound": "COc1ccc(C(=O)/C=C/c2ccc3ccccc3c2)cc1S(N)(=O)=O", "method": "SRB", "tested at": "10 µM", "inhibition [%]": 126}
{"Compound": "COc1ccc(-c2nc(NN=C3C(=O)Nc4ccc(F)cc43)c3ccccc3n2)cc1OC", "tested at": "30 µM", "inhibition [%]": 9.6}
{"Compound": "O=C1Nc2ccc(F)cc2/C1=N/NC(=O)c1cc2ccccc2[nH]1", "tested at": "30 µM", "inhibition [%]": 13.9}
{"Compound": "COc1cc2ncnc(NN=C3C(=O)Nc4ccc(Br)cc43)c2cc1OC", "tested at": "10 µM", "inhibition [%]": 18.6}
{"Compound": "O=C(N/N=C1\\C(=O)N(c2ccccc2)c2ccccc21)c1cc2ccccc2[nH]1", "tested at": "30 µM", "inhibition [%]": 97}
{"Compound": "COc1ccc(C(=O)/C=C/c2cccnc2)cc1S(N)(=O)=O", "method": "SRB", "tested at": "10 µM", "inhibition [%]": 76}
{"Compound": "O=C1Nc2ccc(Cl)cc2/C1=N/NC(=O)c1cc2ccccc2[nH]1", "tested at": "30 µM", "inhibition [%]": 29.4}
{"Compound": "COc1ccc(C(=O)/C=C/c2cccc(Cl)c2Cl)cc1S(N)(=O)=O", "method": "SRB", "tested at": "10 µM", "inhibition [%]": 106}
{"Compound": "O=C1Nc2ccccc2C1=NNc1nnc(Cc2ccccc2)c2ccccc12", "tested at": "30 µM", "inhibition [%]": 87.6}
{"Compound": "CN1C(=O)/C(=N\\NC(=O)c2cc3ccccc3[nH]2)c2cc(Cl)ccc21", "tested at": "30 µM", "inhibition [%]": 92.4}
{"Compound": "Cn1c(=O)c(NN=C2C(=O)Nc3ccc(Br)cc32)nc2ccccc21", "tested at": "30 µM", "inhibition [%]": 49.4}
{"Compound": "COc1ccc(C(=O)/C=C/c2ccc3c(c2)OCCO3)cc1S(N)(=O)=O", "method": "SRB", "tested at": "10 µM", "inhibition [%]": 67}
